Data taken from ChEMBL document CHEMBL3351557, “Discovery of Potent and Simplified Piperidinone-Based Inhibitors of the MDM2-p53 Interaction” (ACS Med Chem Lett, 2014).
pIC50: −log10 of the molar value. The source made the active and inactive calls. The rule behind the calls is not given here.

Tests used:
SJSA-1 [1] = test: Antiproliferative activity against human SJSA1 cells after 3 days by EdU incorporation-based HCS assay in presence of 10% human serum; assay type: functional, cell-based; settings: SJSA-1, 72 h
[2] = Clearance in rat at 0.5 mg/kg, iv; assay type: ADME, organism-based; set-up: dose 0.5 mg/kg, route intravenous; settings: in vivo
[3] = biological target: T1, Tumour suppressor p53/oncoprotein Mdm2 (Homo sapiens, UniProt Q00987); test: Inhibition of human MDM2 (1-188 aa) -p53 (1-83 aa) interaction expressed in Escherichia coli after 18 hrs by HTRF assay in presence of 15% human serum
[4] = biological target: T1, Tumour suppressor p53/oncoprotein Mdm2; test: Inhibition of human MDM2 (1-188 aa) -p53 (1-83 aa) interaction expressed in Escherichia coli after 18 hrs by HTRF assay
[5] = Oral bioavailability in rat at 2 mg/kg; assay type: ADME, organism-based; settings: in vivo
[6] = Clearance in mouse at 1 mg/kg, iv; assay type: ADME, organism-based; set-up: dose 1 mg/kg, route intravenous; settings: in vivo
SJSA-1 [7] = test: Increase in p21 mRNA expression in tumor of human SJSA1 cells xenografted athymic nude mouse compound administered as single oral dose 2 weeks post implantation measured 4 to 8 hrs post dose relative to vehicle-treated control; assay type: functional
Procedure, shortened: (§1)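 SJSA-1 osteosarcoma cells were implanted in mice 2 weeks before a single oral dose (100 or 200 mg/kg in one study; 50, 100 or 200 mg/kg in another). Tumour p21 mRNA, a p53 transcriptional target, was measured at several times after dosing and expressed relative to vehicle-treated controls.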

SJSA-1 [8] = test: Increase in p21 mRNA expression in tumor of human SJSA1 cells xenografted athymic nude mouse at 50 to 200 mg/kg, po administered as single dose 2 weeks post implantation relative to vehicle-treated control; assay type: functional, organism-based; procedure, shortened: as §1
[9] = Oral bioavailability in mouse at 5 mg/kg; assay type: ADME, organism-based; settings: in vivo
[10] = Intrinsic clearance in rat hepatocytes assessed per million cells; assay type: ADME, cell-based, Hepatocyte; settings: read-out: CLH
[11] = Clearance in rat at 0.5 mg/kg, iv; settings: in vivo
SJSA-1 [12] = test: Antitumor activity against human SJSA1 cells xenografted in athymic nude mouse assessed as tumor growth inhibition at 50 mg/kg, po bid administered 2 weeks post implantation relative to vehicle-treated control; settings: SJSA-1, po, 336 h, read-out: TGI
Mus musculus [13] = test: Toxicity in human SJSA1 cells xenografted athymic nude mouse assessed as body weight loss at 200 mg/kg, po qd administered 2 weeks post implantation; assay type: organism-based, SJSA-1; set-up: dose 200 mg/kg, route oral; settings: in vivo, 336 h
Procedure, shortened: (§2)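 Female athymic nude mice were implanted subcutaneously with 5 × 10⁶ SJSA-1 cells. Oral gavage of vehicle or compound (50, 100 or 200 mg/kg QD; 50 or 100 mg/kg BID) began on day 14, when tumours were about 200 mm³. There were 10 mice per group, and tumours were measured twice weekly.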

SJSA-1 [14] = test: Antitumor activity against human SJSA1 cells xenografted in athymic nude mouse assessed as tumor growth inhibition at 100 mg/kg, po qd administered 2 weeks post implantation relative to vehicle-treated control; settings: SJSA-1, po, 336 h, read-out: TGI
Mus musculus [15] = test: Toxicity in human SJSA1 cells xenografted athymic nude mouse assessed as body weight loss at 100 mg/kg, po bid administered 2 weeks post implantation; assay type: organism-based, SJSA-1; set-up: dose 100 mg/kg, route oral; settings: in vivo, 336 h; procedure, shortened: as §2
SJSA-1 [16] = test: Increase in p21 mRNA expression in tumor of human SJSA1 cells xenografted athymic nude mouse at 100 mg/kg, po as single dose administered 2 weeks post implantation measured 4 hrs post dose relative to vehicle-treated control; assay type: functional, organism-based; set-up: dose 100 mg/kg; procedure, shortened: as §1
[17] = Half life in rat at 0.5 mg/kg, iv; assay type: ADME, organism-based; set-up: dose 0.5 mg/kg, route intravenous; settings: in vivo
[18] = Intrinsic clearance in human hepatocytes assessed per million cells; assay type: ADME, cell-based, Hepatocyte; settings: read-out: CLH
[19] = Half life in mouse; assay type: ADME, organism-based; settings: in vivo
[20] = Bioavailability in rat at 0.5 mg/kg, iv; assay type: ADME, organism-based; settings: in vivo
[21] = Clearance in mouse; assay type: ADME, organism-based; settings: in vivo

T1 sequence (P04637 whole entry, the tested form may be a part): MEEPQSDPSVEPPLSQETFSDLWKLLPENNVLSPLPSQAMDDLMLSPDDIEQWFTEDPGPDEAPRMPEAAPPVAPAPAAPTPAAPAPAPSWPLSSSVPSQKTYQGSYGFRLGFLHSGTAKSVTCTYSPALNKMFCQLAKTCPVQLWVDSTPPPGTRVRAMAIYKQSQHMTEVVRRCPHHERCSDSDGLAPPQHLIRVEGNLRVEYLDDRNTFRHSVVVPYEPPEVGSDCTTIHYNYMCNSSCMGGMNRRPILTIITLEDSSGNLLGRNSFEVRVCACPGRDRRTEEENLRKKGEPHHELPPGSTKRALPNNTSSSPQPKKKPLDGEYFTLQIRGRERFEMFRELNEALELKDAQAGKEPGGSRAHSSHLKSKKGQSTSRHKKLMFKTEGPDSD
T1 sequence (Q00987 whole entry, the tested form may be a part): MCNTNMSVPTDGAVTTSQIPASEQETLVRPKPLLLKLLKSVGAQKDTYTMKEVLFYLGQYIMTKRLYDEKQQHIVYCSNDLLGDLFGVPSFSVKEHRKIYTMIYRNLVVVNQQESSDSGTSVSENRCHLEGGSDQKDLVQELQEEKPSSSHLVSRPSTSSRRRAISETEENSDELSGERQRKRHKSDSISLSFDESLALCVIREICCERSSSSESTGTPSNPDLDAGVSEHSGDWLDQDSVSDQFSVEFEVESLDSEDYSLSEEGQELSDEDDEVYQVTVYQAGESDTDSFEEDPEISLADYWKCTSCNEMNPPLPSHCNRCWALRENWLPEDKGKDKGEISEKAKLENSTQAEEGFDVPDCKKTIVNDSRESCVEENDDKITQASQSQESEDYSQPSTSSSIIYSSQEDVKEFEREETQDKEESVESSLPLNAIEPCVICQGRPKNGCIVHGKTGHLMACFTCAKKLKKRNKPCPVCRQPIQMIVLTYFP

| Structure (SMILES) | pIC50 (SJSA-1 [1]) | clearance [2] | pIC50 [3] | pIC50 [4] | further results |
| --- | --- | --- | --- | --- | --- |
| CC(C)[C@@H](c1ccccn1)N1C(=O)[C@@](C)(CC(=O)O)C[C@H](c2cccc(Cl)c2)[C@H]1c1ccc(Cl)cc1 | 6.54 |  |  |  |  |
| C[C@]1(CC(=O)O)C[C@H](c2cccc(Cl)c2)[C@@H](c2ccc(Cl)cc2)N(c2ccccc2)C1=O |  | 40.8 mL/min/kg | 7.26 | 8.40 |  |
| CCC(CC)N1C(=O)[C@@](C)(CC(=O)O)C[C@H](c2cccc(Cl)c2)[C@H]1c1ccc(Cl)cc1 |  | 7.5 mL/min/kg |  |  | bioavailability [5]: 38%; clearance [6]: 16.5 mL/min/kg; Activity (SJSA-1 [7]): Dose-dependent effect; Activity (SJSA-1 [8]; TDE = time-dependent effect): tde; bioavailability [9]: 42%; hepatocyte CLint [10]: 18.8 µL/min/1e6 cells; clearance [11]: 7.5 mL/min/kg |
| CC[C@@H](c1ccncc1)N1C(=O)[C@@](C)(CC(=O)O)C[C@H](c2cccc(Cl)c2)[C@H]1c1ccc(Cl)cc1 | 6.34 |  |  |  |  |
| C[C@]1(CC(=O)O)C[C@H](c2cccc(Cl)c2)[C@@H](c2ccc(Cl)cc2)N(c2ccccn2)C1=O |  | 36 mL/min/kg | 6.91 | 7.89 |  |
| CC[C@@H](c1cccc(C)n1)N1C(=O)[C@@](C)(CC(=O)O)C[C@H](c2cccc(Cl)c2)[C@H]1c1ccc(Cl)cc1 | 6.55 | 15.5 mL/min/kg |  |  |  |
| CC[C@@H](c1ncccn1)N1C(=O)[C@@](C)(CC(=O)O)C[C@H](c2cccc(Cl)c2)[C@H]1c1ccc(Cl)cc1 | 6.38 |  |  |  |  |
| CC[C@@H](c1ncccc1C)N1C(=O)[C@@](C)(CC(=O)O)C[C@H](c2cccc(Cl)c2)[C@H]1c1ccc(Cl)cc1 | 6.51 |  | 6.74 | 8.30 |  |
| CC[C@@H](c1cccc(C2CC2)n1)N1C(=O)[C@@](C)(CC(=O)O)CC(c2cccc(Cl)c2)[C@H]1c1ccc(Cl)cc1 (single isomer, unassigned) | 5.74 |  |  |  |  |
| CC(C)N1C(=O)[C@@](C)(CC(=O)O)C[C@H](c2cccc(Cl)c2)[C@H]1c1ccc(Cl)cc1 | 6.42 | 17.3 mL/min/kg |  |  | bioavailability [5]: 48%; clearance [6]: 17.2 mL/min/kg; inhibition in vivo at 50 mg/kg (SJSA-1 [12]): 82%; Activity (Mus musculus [13]): Toxic; Activity (SJSA-1 [7]): Active; Activity (SJSA-1 [8]): Active; bioavailability [9]: 32%; hepatocyte CLint [10]: 8.5 µL/min/1e6 cells; inhibition in vivo at 100 mg/kg (SJSA-1 [14]): 96%; Activity (Mus musculus [15]): Toxic; clearance [11]: 17.3 mL/min/kg; Activity (SJSA-1 [16]): Active |
| C[C@@H](c1ccccn1)N1C(=O)[C@@](C)(CC(=O)O)C[C@H](c2cccc(Cl)c2)[C@H]1c1ccc(Cl)cc1 | 6.38 |  | 7.21 | 8.00 |  |
| CC[C@@H]([C@@H]1CCCO1)N1C(=O)[C@@](C)(CC(=O)O)C[C@H](c2cccc(Cl)c2)[C@H]1c1ccc(Cl)cc1 | 6.91 |  |  |  |  |
| CC[C@@H]([C@H](C)OC)N1C(=O)[C@@](C)(CC(=O)O)C[C@H](c2cccc(Cl)c2)[C@H]1c1ccc(Cl)cc1 | 6.84 |  |  |  |  |
| CC[C@@H](c1ccc(C)cn1)N1C(=O)[C@@](C)(CC(=O)O)CC(c2cccc(Cl)c2)[C@H]1c1ccc(Cl)cc1 (single isomer, unassigned) | 6.05 |  | 6.91 | 8.15 |  |
| CCC[C@@H](c1ccccn1)N1C(=O)[C@@](C)(CC(=O)O)C[C@H](c2cccc(Cl)c2)[C@H]1c1ccc(Cl)cc1 | 6.00 | 3.33 mL/min/kg |  |  | half-life [17]: 6.9 h |
| CC[C@@H](c1cnco1)N1C(=O)[C@@](C)(CC(=O)O)C[C@H](c2cccc(Cl)c2)[C@H]1c1ccc(Cl)cc1 | 6.08 |  | 7.44 | 8.10 |  |
| CC[C@@H](c1ccccn1)N1C(=O)[C@@](C)(CC(=O)O)CC(c2cccc(Cl)c2)[C@H]1c1ccc(Cl)cc1 (single isomer, unassigned) | 6.37 |  |  |  | hepatocyte CLint [18]: 7 µL/min/1e6 cells; half-life [19]: 1.9 h; half-life [17]: 3.5 h; bioavailability [20]: 79%; hepatocyte CLint [10]: 13 µL/min/1e6 cells; clearance [21]: 51.7 mL/min/kg |
| CC[C@@H](c1cccc(Cl)n1)N1C(=O)[C@@](C)(CC(=O)O)C[C@H](c2cccc(Cl)c2)[C@H]1c1ccc(Cl)cc1 | 6.68 | 20 mL/min/kg |  |  |  |
| CC[C@@H](c1cc(C)ccn1)N1C(=O)[C@@](C)(CC(=O)O)C[C@H](c2cccc(Cl)c2)[C@H]1c1ccc(Cl)cc1 | 6.05 |  | 7.22 | 8.22 |  |
